By inhibition is commonly meant the percentage by which the read-out fell short of the control. A low value points to little suppression. As a reminder, the Ki is the dissociation constant of the complex between target and ligand, obtained from inhibition or displacement. What is called Kb is the equilibrium dissociation constant of an antagonist, usually derived from a functional assay.

The target of assay [1] is T1, Adenosine receptor A2b (Homo sapiens) (UniProt P29275).
T1 sequence (whole entry): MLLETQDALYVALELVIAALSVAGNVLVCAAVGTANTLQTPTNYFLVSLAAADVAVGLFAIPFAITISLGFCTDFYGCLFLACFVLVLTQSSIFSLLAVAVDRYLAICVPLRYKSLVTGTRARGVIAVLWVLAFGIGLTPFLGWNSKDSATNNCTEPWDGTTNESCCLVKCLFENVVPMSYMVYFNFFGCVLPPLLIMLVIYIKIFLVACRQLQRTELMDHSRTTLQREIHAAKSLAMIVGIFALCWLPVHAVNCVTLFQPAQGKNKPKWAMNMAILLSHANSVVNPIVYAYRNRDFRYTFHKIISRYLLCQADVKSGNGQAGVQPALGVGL
In words: Displacement of [3H]DPCPX from human adenosine A2B receptor expressed in HEK293 cells at 0.1 uM by liquid scintillation counting. The assay is classed as cell-based. The procedure, abridged: (§1)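 HEK-293 membranes (18 μg) were incubated with [3H]DPCPX (35 nM) at 25 °C for 30 min, with six concentrations from 0.1 nM to 1 μM. Nonspecific binding was defined with 400 μM NECA. Filters were washed six times with ice-cold buffer and counted by scintillation. Ki (Cheng–Prusoff) is mean ± SEM, n=3; % displacement at 0.1 μM is n=2.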
For orientation: Loss of bound radioactivity is the signal in a displacement assay; it reports binding, not function.

Assay [2] concerns the target T2, Adenosine receptor A3 (Homo sapiens) (UniProt P0DMS8).
T2 sequence (whole entry): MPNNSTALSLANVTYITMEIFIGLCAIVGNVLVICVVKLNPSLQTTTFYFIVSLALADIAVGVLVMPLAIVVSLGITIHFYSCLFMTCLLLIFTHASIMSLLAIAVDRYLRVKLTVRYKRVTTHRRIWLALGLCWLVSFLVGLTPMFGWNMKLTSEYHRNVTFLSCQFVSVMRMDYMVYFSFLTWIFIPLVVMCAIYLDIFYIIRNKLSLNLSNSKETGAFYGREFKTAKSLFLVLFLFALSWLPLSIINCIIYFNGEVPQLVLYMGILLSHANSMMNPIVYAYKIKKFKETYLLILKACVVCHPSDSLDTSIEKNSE
The assay is described as follows: Displacement of [3H]NECA from human adenosine A3 receptor expressed in human HeLa cells at 0.1 uM by liquid scintillation counting. The assay is classed as cell-based. In outline: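 HeLa membranes (90 μg) carrying hA3AR were incubated with [3H]NECA (30 nM) at 25 °C for 180 min, with six concentrations from 0.1 nM to 1 μM. Nonspecific binding was defined with 100 μM R-PIA. Filters were washed six times and counted by scintillation. Ki (Cheng–Prusoff) is mean ± SEM, n=3; % displacement at 0.1 μM is n=2.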

Assay [3] addresses T1, Adenosine receptor A2b (Homo sapiens). In words: Displacement of [3H]DPCPX from human adenosine A2B receptor expressed in HEK293 cells at 1 uM by liquid scintillation counting. The assay is classed as cell-based.
Assay [4] addresses T2, Adenosine receptor A3 (Homo sapiens). The assay is described as follows: Displacement of [3H]NECA from human adenosine A3 receptor expressed in human HeLa cells at 1 uM by liquid scintillation counting. In kind it is cell-based.
For assay [5], the target named is T3, Adenosine receptor A2a (Homo sapiens, UniProt P29274). The assay is described as follows: Displacement of [3H][…] from human adenosine A2A receptor expressed in human HeLa cells at 0.1 uM by liquid scintillation counting. The assay is classed as cell-based. The procedure, abridged:
(§2)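 Nonspecific binding was defined with 50 μM NECA. Filters were washed four times with ice-cold buffer, then counted by scintillation. Ki (Cheng–Prusoff) is mean ± SEM, n=3; % displacement at 0.1 μM is n=2.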

Assay [6] concerns the target T3, Adenosine receptor A2a. In words: Displacement of [3H][…] from human adenosine A2A receptor expressed in human HeLa cells at 1 uM by liquid scintillation counting. The assay is classed as cell-based.
For the next assay, the target named is T4, Adenosine receptor A2b (Homo sapiens, UniProt P29275).
T4 sequence (P29275 whole entry): T1 sequence (whole entry)
In words: Displacement of [3H]DPCPX from human adenosine A2B receptor expressed in HEK293 cells by liquid scintillation counting. The assay is classed as cell-based. In outline:
as §1

The target in the next assay is T5, Adenosine receptor A3 (Homo sapiens, UniProt P0DMS8).
T5 sequence (P0DMS8 whole entry): T2 sequence (whole entry)
The assay is described as follows: Displacement of [3H]NECA from human adenosine A3 receptor expressed in human HeLa cells by liquid scintillation counting. In kind it is cell-based. The conditions noted are these: read-out: Ki. The procedure, abridged: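 HeLa membranes (90 μg) carrying hA3AR were incubated with [3H]NECA (30 nM) at 25 °C for 180 min, with six concentrations from 0.1 nM to 1 μM. Nonspecific binding was defined with 100 μM R-PIA. Filters were washed six times and counted by scintillation.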

A further assay deals with T6, Adenosine receptor A1 (Homo sapiens, UniProt P30542).
T6 sequence (P30542 whole entry): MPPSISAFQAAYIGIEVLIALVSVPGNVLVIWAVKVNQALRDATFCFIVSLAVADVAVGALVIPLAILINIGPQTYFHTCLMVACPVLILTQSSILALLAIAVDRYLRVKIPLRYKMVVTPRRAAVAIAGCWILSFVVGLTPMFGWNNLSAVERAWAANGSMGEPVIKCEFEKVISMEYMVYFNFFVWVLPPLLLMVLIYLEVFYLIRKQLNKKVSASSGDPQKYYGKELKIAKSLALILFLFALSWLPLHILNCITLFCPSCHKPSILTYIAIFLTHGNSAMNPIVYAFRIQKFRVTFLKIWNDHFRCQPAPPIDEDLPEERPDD
In words: Displacement of [3H]DPCPX from human adenosine A1 receptor expressed in CHO cells by liquid scintillation counting. The assay is classed as cell-based. In outline: (§3)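 Transfected CHO cell membranes (15 μg) were incubated with [3H]DPCPX at 25 °C for 60 min, with six test concentrations from 0.1 nM to 1 μM. Nonspecific binding was defined with 10 μM R-PIA. Filters were washed four times with ice-cold buffer before scintillation counting. Ki (Cheng–Prusoff) is mean ± SEM, n=3; % displacement at 0.1 μM is n=2.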

Assay [7] deals with T3, Adenosine receptor A2a. The assay is described as follows: Displacement of [3H][…] from human adenosine A2A receptor expressed in human HeLa cells by liquid scintillation counting. In kind it is cell-based. In outline: as §2
The target of assay [8] is T2, Adenosine receptor A3 (Homo sapiens). The assay is described as follows: Antagonist activity at human adenosine A3 receptor expressed in human HeLa cells assessed as inhibition of forskolin-stimulated cAMP production by enzyme immunoassay. In kind it is functional, cell-based. The procedure, abridged:
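Intact cells expressing hA3AR were stimulated with 10 μM forskolin, and receptor activation was induced with 0.1 μM NECA. Antagonist concentration-response curves were run against the NECA-induced cAMP decrease, with cAMP measured by enzyme immunoassay. K_B was derived from IC50, agonist concentration, agonist EC50 and curve slope. Data are mean ± SEM of two separate experiments.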

In assay [9] the target is T7, Adenosine receptor A1 (Homo sapiens) (UniProt P30542).
T7 sequence (whole entry): T6 sequence (P30542 whole entry)
The assay is described as follows: Displacement of [3H]DPCPX from human adenosine A1 receptor expressed in CHO cells at 0.1 uM by liquid scintillation counting. In kind it is cell-based. The procedure, abridged: as §3

T3 sequence (P29274 whole entry): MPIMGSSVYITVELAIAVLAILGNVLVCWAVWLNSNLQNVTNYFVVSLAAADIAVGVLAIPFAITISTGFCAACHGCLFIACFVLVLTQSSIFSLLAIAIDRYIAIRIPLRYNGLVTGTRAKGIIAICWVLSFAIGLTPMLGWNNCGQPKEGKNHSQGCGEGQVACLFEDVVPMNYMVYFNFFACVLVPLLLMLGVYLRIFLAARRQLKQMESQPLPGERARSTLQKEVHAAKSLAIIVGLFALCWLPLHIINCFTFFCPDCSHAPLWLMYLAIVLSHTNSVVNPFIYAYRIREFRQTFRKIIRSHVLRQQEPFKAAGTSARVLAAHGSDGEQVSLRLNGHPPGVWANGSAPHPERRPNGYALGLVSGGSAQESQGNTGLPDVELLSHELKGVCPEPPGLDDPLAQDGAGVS

As to `CCCC(=O)Nc1nc(-c2ccccc2)cc(-c2ccccc2)n1`, the inhibition is 14% in assay [1]; 17% in assay [2]; 54% in assay [3]; 38% in assay [4]; 3% at Adenosine receptor A2a [5]; 7% at Adenosine receptor A2a [6].
For the molecule `CCC(=O)Nc1cc(-c2ccsc2)nc(-c2ccsc2)n1`, the Ki came out at 0.165 µM on Adenosine receptor A2b, 0.0642 µM at Adenosine receptor A3, 0.0394 µM on Adenosine receptor A1 and 0.0635 µM at Adenosine receptor A2a [7].
In the case of `CC(=O)Nc1cc(-c2ccc(C)cc2)nc(-c2ccc(C)cc2)n1`, the inhibition in [1] was determined as 2%; on Adenosine receptor A2a [5], 8%; in assay [9], 2%. Also, the Ki on Adenosine receptor A3 was determined as 0.0044 µM. For the same molecule, the Kb in [8] stood at 0.00356 µM.
Turning to `COc1ccc(-c2cc(NC(C)=O)nc(-c3ccc(OC)cc3OC)n2)c(OC)c1`, the inhibition in assay [1] came out at 2%; at Adenosine receptor A2a [5] it was 6%; in assay [9], 1%. Besides, the Ki on Adenosine receptor A3 came out at 0.0054 µM. Further, in assay [8], the Kb came to 0.00385 µM.
Regarding `CCC(=O)Nc1nc(-c2ccc(SC)cc2)cc(-c2ccc(SC)cc2)n1`, the Ki turned out to be 0.374 µM at Adenosine receptor A2b, 4.43 µM at Adenosine receptor A3, 0.505 µM on Adenosine receptor A1 and 0.183 µM on Adenosine receptor A2a [7].
Taken in the same sequence, the figures for `CCC(=O)Nc1cc(-c2ccco2)nc(-c2ccco2)n1` were 0.0205 µM, 0.0062 µM, 0.0155 µM and 0.0064 µM.
Turning to `CCC(=O)Nc1cc(-c2ccoc2)nc(-c2ccoc2)n1`, the Ki on Adenosine receptor A2b was determined as 0.049 µM; on Adenosine receptor A3, 0.0126 µM; at Adenosine receptor A1, 0.132 µM; on Adenosine receptor A2a [7], 0.0828 µM.
Regarding `CCC(=O)Nc1cc(-c2ccc(OC)cc2)nc(-c2ccc(OC)cc2)n1`, the inhibition worked out at 3% in assay [1], 1% at Adenosine receptor A2a [5] and 8% in assay [9]. For the same molecule, the Ki at Adenosine receptor A3 came to 0.0036 µM. Further, the Kb in assay [8] came out at 0.0014 µM.
`CCC(=O)Nc1nc(-c2ccsc2)cc(-c2ccsc2)n1`: the Ki at Adenosine receptor A2b worked out at 3.25 µM; at Adenosine receptor A3, 1.28 µM; on Adenosine receptor A1, 0.367 µM; at Adenosine receptor A2a [7] it was 1.89 µM.
`CC(C)(C)CC(=O)Nc1cc(-c2ccccc2)nc(-c2ccccc2)n1`: the inhibition in assay [3] turned out to be 4%; in assay [4], 39%; at Adenosine receptor A2a [6] it was 32%.
As for `CCC(=O)Nc1cc(-c2ccc(Cl)cc2)nc(-c2ccc(Cl)cc2)n1`, the inhibition in assay [1] is 3%; on Adenosine receptor A2a [5], 20%; in assay [9], 16%. Further, at Adenosine receptor A3, the Ki was 0.0253 µM. In addition, in assay [8], the Kb was determined as 0.00388 µM.
`CCCC(=O)Nc1cc(-c2ccc(OC)cc2)nc(-c2ccc(OC)cc2)n1`: the results for the inhibition (in assay [1]; on Adenosine receptor A2a [5]; in [9]) were 1%, 4% and 8%, respectively. On Adenosine receptor A3, the Ki amounted to 0.011 µM. The Kb in assay [8] worked out at 0.00157 µM.
Turning to `CCC(=O)Nc1nc(-c2ccccc2F)cc(-c2ccccc2F)n1`, the Ki at Adenosine receptor A2b was 0.307 µM; on Adenosine receptor A3, 0.279 µM; at Adenosine receptor A1, 0.0482 µM; on Adenosine receptor A2a [7], 0.424 µM.
As to `O=C(Nc1nc(-c2ccccc2)cc(-c2ccccc2)n1)C1CCCC1`, the Ki on Adenosine receptor A3 worked out at 0.17 µM; at Adenosine receptor A1, 0.00214 µM; on Adenosine receptor A2a [7], 0.196 µM. This molecule registered an inhibition in assay [3] of 52%.
For the molecule `CC(C)C(=O)Nc1nc(-c2ccccc2)cc(-c2ccccc2)n1`, the results for the inhibition (in assay [3]; in [4]; on Adenosine receptor A2a [6]) were 79%, 45% and 44%, respectively.
Take `CC(=O)Nc1cc(-c2ccco2)nc(-c2ccco2)n1`: the Ki on Adenosine receptor A2b turned out to be 0.012 µM; on Adenosine receptor A3, 0.003 µM; at Adenosine receptor A1, 0.0407 µM; at Adenosine receptor A2a [7], 0.0081 µM.
`CCC(=O)Nc1cc(-c2ccccc2)nc(-c2ccccc2)n1`: the Ki on Adenosine receptor A2b came out at 0.0766 µM; at Adenosine receptor A3, 0.0455 µM; on Adenosine receptor A1, 0.0223 µM; on Adenosine receptor A2a [7] it was 0.0845 µM.
The corresponding values for `CCC(=O)Nc1nc(-c2ccccc2)cc(-c2ccccc2)n1` are 0.0425 µM, 0.531 µM, 0.0313 µM and 0.554 µM.

For the origin of these results see ChEMBL document CHEMBL1649418, “Pyrimidine derivatives as potent and selective A3 adenosine receptor antagonists” (J Med Chem, 2011).
